Experimental data from ChEMBL document CHEMBL4257505, “New tetrahydroisoquinoline-based P-glycoprotein modulators: decoration of the biphenyl core gives selective ligands” (Medchemcomm, 2018).
Calls of active or inactive are those of the source.

Experiments:
[1] = molecular target: T1, ATP-dependent translocase ABCB1 (Homo sapiens, UniProt P08183); experiment: Inhibition of MDR1 (unknown origin) expressed in MDCK cells assessed as reduction in calcein-AM efflux preincubated for 30 mins followed by calcein-AM addition measured after 30 mins by fluorescence assay; format: cell-based
T1 sequence (P08183 whole entry): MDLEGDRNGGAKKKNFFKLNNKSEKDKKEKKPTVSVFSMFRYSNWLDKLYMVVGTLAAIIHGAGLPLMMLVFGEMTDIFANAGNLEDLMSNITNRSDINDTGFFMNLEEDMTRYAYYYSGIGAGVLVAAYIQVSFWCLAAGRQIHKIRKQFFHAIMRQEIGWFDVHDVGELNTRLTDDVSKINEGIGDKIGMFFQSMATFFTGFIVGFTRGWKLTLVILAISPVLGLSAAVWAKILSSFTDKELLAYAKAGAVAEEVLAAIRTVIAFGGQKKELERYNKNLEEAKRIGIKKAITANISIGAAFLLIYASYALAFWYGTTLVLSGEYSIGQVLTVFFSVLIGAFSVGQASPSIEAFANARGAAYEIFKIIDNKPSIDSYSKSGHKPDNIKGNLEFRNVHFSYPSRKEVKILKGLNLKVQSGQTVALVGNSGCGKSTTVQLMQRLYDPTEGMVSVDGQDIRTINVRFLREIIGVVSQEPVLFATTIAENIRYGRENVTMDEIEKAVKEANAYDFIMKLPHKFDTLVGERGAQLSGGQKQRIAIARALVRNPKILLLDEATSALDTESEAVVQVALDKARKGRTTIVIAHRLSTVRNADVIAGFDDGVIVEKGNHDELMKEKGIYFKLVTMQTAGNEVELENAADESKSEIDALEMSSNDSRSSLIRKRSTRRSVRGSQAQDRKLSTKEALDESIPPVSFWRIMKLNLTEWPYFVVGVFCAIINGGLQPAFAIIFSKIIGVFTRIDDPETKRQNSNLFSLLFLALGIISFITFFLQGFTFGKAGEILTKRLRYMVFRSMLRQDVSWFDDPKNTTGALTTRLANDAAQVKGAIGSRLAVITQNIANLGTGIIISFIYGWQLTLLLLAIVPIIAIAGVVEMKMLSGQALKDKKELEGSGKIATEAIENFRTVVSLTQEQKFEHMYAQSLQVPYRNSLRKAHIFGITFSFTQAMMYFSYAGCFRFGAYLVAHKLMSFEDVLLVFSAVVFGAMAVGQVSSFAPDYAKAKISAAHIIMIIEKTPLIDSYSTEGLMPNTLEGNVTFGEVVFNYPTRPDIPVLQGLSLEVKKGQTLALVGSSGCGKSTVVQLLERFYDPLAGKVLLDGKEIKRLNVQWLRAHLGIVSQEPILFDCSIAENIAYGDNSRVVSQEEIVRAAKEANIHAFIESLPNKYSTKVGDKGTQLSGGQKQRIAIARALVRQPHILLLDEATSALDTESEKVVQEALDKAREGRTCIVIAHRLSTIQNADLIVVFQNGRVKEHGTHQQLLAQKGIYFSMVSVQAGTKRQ
How it was run: (§1)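 Competition with P-gp-mediated efflux of the pro-fluorescent substrate calcein-AM in MDCK-MDR1 cells, reported as EC50. Means of three independent experiments, samples in duplicate.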

[2] = molecular target: T2, Broad substrate specificity ATP-binding cassette transporter ABCG2 (Homo sapiens, UniProt Q9UNQ0); experiment: Inhibition of BCRP (unknown origin) expressed in MDCK cells assessed as reduction in Hoechst 33342 efflux at 100 uM preincubated for 30 mins followed by Hoechst 3334 addition measured after 30 mins by fluorescence assay; format: cell-based; conditions: 0.5 h
T2 sequence (Q9UNQ0 whole entry): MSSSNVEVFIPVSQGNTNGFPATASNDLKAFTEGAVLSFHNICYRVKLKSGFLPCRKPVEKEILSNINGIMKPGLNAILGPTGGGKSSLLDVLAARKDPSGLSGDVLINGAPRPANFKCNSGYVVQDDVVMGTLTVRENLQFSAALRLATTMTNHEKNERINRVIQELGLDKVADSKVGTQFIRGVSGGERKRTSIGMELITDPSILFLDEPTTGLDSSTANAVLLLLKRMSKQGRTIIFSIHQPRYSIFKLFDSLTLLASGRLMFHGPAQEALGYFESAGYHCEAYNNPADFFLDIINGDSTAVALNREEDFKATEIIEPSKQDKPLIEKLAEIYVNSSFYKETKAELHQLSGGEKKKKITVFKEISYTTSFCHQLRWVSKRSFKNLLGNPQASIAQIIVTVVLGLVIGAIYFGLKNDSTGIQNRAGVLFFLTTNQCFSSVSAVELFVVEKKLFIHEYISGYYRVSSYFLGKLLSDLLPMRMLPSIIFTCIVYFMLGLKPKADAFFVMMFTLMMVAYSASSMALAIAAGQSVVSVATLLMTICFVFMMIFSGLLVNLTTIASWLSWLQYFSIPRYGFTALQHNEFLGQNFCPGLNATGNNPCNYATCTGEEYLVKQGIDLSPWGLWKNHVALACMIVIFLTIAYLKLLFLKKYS
How it was run: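 Interference with BCRP-mediated transport of the fluorescent substrate Hoechst 33342. Not active defined at 100 μM. Means of three independent experiments, duplicate samples.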

[3] = molecular target: T3, Multidrug resistance-associated protein 1 (Homo sapiens, UniProt P33527); experiment: Inhibition of MRP1 (unknown origin) expressed in MDCK cells assessed as reduction in calcein-AM efflux at 100 uM preincubated for 30 mins followed by calcein-AM addition measured after 30 mins by fluorescence assay; format: cell-based; conditions: 0.5 h
T3 sequence (P33527 whole entry): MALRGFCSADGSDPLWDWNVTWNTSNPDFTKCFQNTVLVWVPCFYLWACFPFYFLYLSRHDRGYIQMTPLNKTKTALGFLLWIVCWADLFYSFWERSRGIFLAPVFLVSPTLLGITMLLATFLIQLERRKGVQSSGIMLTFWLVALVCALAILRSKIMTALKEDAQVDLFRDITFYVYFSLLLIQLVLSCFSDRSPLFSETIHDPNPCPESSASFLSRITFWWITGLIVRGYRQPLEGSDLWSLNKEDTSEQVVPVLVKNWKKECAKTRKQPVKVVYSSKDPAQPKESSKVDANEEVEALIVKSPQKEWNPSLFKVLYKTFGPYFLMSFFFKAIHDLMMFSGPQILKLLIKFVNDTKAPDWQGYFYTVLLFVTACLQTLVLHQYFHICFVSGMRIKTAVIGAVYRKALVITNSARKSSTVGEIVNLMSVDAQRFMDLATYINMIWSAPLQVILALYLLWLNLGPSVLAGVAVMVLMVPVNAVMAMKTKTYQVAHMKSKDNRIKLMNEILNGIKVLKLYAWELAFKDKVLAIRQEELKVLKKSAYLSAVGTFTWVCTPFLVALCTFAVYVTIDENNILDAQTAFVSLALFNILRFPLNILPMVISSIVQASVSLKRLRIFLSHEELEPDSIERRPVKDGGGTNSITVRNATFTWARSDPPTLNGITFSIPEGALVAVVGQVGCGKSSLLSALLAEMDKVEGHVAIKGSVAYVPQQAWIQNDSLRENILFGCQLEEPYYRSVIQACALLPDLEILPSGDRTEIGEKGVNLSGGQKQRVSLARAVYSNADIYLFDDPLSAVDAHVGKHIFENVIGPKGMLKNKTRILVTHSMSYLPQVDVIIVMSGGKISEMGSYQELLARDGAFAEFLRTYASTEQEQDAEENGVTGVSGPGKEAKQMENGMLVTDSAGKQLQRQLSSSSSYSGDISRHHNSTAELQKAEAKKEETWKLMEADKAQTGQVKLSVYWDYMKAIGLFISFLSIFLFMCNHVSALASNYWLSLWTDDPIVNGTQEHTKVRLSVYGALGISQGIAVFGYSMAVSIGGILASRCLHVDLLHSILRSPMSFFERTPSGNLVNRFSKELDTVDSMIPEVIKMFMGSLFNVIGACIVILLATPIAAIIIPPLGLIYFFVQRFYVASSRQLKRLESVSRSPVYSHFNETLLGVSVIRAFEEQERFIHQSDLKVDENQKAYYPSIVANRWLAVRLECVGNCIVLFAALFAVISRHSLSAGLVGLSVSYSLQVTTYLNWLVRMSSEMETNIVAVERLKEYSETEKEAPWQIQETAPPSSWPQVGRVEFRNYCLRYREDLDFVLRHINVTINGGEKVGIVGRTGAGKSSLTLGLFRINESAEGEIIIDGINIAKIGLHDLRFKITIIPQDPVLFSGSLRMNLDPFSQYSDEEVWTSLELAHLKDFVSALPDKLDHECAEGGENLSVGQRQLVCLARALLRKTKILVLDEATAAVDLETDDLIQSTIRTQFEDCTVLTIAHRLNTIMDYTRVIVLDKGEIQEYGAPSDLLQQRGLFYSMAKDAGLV
How it was run: (§2)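 Interference with MRP1-mediated transport of pro-fluorescent calcein-AM, reported as EC50. Not active defined at 100 μM. Means of three independent experiments, duplicate samples.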

[4] = molecular target: T1, ATP-dependent translocase ABCB1; experiment: Inhibition of MDR1 (unknown origin) expressed in MDCK cells assessed as reduction in ATP consumption after 2 hrs by ATPlite assay; format: cell-based
How it was run: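 ATP cell level depletion measured in MDCK-MDR1 cells. Means of three independent experiments, samples analysed in duplicate.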

[5] = Efflux ratio of apparent permeability from basolateral to apical over apical to basolateral side in human Caco2 cells at 100 uM after 120 mins; format: ADME, cell-based; conditions: Caco-2
How it was run: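 Bidirectional permeability across Caco-2 monolayers. Papp expressed as the basolateral-to-apical over apical-to-basolateral (BA/AB) ratio. Values from two independent experiments. A ratio >2 is read as substrate behaviour, <2 as inhibitor.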

[6] = Inhibition of P-gp (unknown origin); set-up: species or system Homo sapiens; how it was run: as §1
[7] = molecular target: T1, ATP-dependent translocase ABCB1; experiment: Inhibition of MDR1 (unknown origin) expressed in MDCK cells assessed as increase in doxorubicin-induced cytotoxicity at 10 uM after 48 hrs by MTT assay relative to control; format: cell-based; set-up: scale not given: the % may be the effect or the level left
How it was run: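 MDCK-MDR1 cells treated for 48 h with compound at 10 μM, alone or together with doxorubicin at 10 μM. Antiproliferative effect compared with doxorubicin 10 μM alone.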

MDCK [8] = experiment: Downregulation of MDR1 protein expression in MDCK-MDR1 cells at 10 uM after 48 hrs by immunoblot analysis; format: functional, cell-based; conditions: Canis lupus familiaris
How it was run: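 Immunoblot of P-gp in MDCK-MDR1 cells treated at 10 μM for 48 h, with untreated cells as control. Protein extracted after incubation, actin used as loading control. Blot representative of 3 experiments.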

MDCK [9] = experiment: Cytotoxicity against MDCK cells over-expressing MDR1 at 0.1 to 25 uM after 48 to 72 hrs by MTT assay; format: ADME, cell-based, Canis lupus familiaris; conditions: dog
[10] = molecular target: T3, Multidrug resistance-associated protein 1; experiment: Inhibition of MRP1 (unknown origin) expressed in MDCK cells assessed as reduction in calcein-AM efflux preincubated for 30 mins followed by calcein-AM addition measured after 30 mins by fluorescence assay; format: cell-based; how it was run: as §2

EC50 [1] | inhibition (INH) [2] | inhibition (INH) [3] | inhibition (INH) [4] | efflux ratio at 2 h, 100 µM [5] | EC50 [6] | EC50 [10] | SMILES | Activity [7] | Activity (MDCK [8]) | Activity (MDCK [9])
2.17 µM | Not Active | Not Active | Active | 4.5 | – | – | COc1cc2c(cc1OC)CN(Cc1ccc(-c3ccc(O)cc3F)cc1)CC2 | – | – | –
6.9 µM | Not Active | Not Active | Active | 7.5 | – | – | COc1cc2c(cc1OC)CN(Cc1ccc(-c3ccc(O)c(N)c3)cc1)CC2 | – | – | –
– | – | – | Active | – | 0.69 µM | – | COc1cc2c(cc1OC)CN(Cc1ccc(-c3ccc(O)cc3)cc1)CC2 | 20% | inactive | –
6.2 µM | Not Active | Not Active | Active | 3.7 | – | – | COc1cc2c(cc1OC)CN(Cc1ccc(-c3ccc(O)cc3)c(F)c1)CC2 | – | – | –
5.4 µM | Not Active | Not Active | Active | 4.5 | – | – | COc1cc2c(cc1OC)CN(Cc1ccc(-c3ccc(O)cc3N)cc1)CC2 | – | – | –
2.54 µM | Not Active | Not Active | Active | 11.2 | – | – | COc1cc2c(cc1OC)CN(Cc1ccc(-c3ccc(O)cc3[N+](=O)[O-])cc1)CC2 | – | – | –
1.6 µM | Not Active | Not Active | Active | 4.5 | – | – | COc1cc(-c2ccc(O)cc2)ccc1CN1CCc2cc(OC)c(OC)cc2C1 | 15% | inactive | Non-Toxic
1.86 µM | Not Active | – | Active | 3.5 | – | 62 µM | COc1cc2c(cc1OC)CN(Cc1ccc(-c3ccc(O)cc3OC)cc1)CC2 | 60% | inactive | Non-Toxic
4.73 µM | Not Active | Not Active | Active | 4.1 | – | – | COc1cc2c(cc1OC)CN(Cc1ccc(-c3ccc(O)cc3)cc1F)CC2 | – | – | –
15.2 µM | Not Active | Not Active | Active | 2.9 | – | – | COc1cc2c(cc1OC)CN(Cc1ccc(-c3ccc(O)cc3)c([N+](=O)[O-])c1)CC2 | – | – | –
2.8 µM | Not Active | Not Active | Active | 4.9 | – | – | COc1cc2c(cc1OC)CN(Cc1ccc(-c3ccc(O)c(F)c3)cc1)CC2 | – | – | –
12.7 µM | Not Active | – | Active | 6.3 | – | 28.9 µM | COc1cc2c(cc1OC)CN(Cc1ccc(-c3ccc(O)c([N+](=O)[O-])c3)cc1)CC2 | – | – | –
8.4 µM | Not Active | Not Active | Active | 5.8 | – | – | COc1cc2c(cc1OC)CN(Cc1ccc(-c3ccc(O)cc3)cc1[N+](=O)[O-])CC2 | – | – | –
1.51 µM | Not Active | – | Active | 4.4 | – | 38 µM | COc1cc2c(cc1OC)CN(Cc1ccc(-c3ccc(O)cc3)c(OC)c1)CC2 | 15% | inactive | Non-Toxic
2 µM | Not Active | Not Active | Active | 3.9 | – | – | COc1cc(-c2ccc(CN3CCc4cc(OC)c(OC)cc4C3)cc2)ccc1O | – | – | –
